{
  "source": "ChEMBL document CHEMBL1833906",
  "about": "“Design and evaluation of a novel fluorescent CB2 ligand as probe for receptor visualization in immune cells” (Bioorg Med Chem Lett, 2011)",
  "key": {"[1]": {"target": "T1, 5-hydroxytryptamine receptor 2C (Homo sapiens) (UniProt P28335)", "T1 sequence (whole entry)": "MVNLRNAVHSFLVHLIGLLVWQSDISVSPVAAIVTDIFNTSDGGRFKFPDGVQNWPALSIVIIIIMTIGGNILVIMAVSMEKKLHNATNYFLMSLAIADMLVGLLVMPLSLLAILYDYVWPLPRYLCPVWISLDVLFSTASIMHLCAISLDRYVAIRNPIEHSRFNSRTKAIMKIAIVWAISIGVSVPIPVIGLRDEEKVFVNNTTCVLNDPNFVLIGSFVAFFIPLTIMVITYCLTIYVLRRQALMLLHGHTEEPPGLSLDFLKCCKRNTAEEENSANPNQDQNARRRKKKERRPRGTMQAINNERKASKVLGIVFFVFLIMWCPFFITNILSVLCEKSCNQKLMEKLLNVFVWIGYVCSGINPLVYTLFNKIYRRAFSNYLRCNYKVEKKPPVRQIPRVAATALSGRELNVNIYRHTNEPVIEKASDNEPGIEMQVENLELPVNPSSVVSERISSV", "assay": "Displacement of [3H]-mesulergine from 5HT2C receptor at 10 uM", "method_in_brief": "(§1)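 Single-point competitive radioligand binding screen at 10 µM test concentration, measured as % inhibition of radioligand binding. Radioligands: [3H]CP55940 for CB1, [3H]ketanserin for 5-HT2A, [3H]mesulergine for 5-HT2C. Run by the NIMH Psychoactive Drug Screening Program.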"}, "Cannabinoid receptor 2": {"target": "Cannabinoid receptor 2 (Homo sapiens, UniProt P34972)", "sequence (P34972 whole entry)": "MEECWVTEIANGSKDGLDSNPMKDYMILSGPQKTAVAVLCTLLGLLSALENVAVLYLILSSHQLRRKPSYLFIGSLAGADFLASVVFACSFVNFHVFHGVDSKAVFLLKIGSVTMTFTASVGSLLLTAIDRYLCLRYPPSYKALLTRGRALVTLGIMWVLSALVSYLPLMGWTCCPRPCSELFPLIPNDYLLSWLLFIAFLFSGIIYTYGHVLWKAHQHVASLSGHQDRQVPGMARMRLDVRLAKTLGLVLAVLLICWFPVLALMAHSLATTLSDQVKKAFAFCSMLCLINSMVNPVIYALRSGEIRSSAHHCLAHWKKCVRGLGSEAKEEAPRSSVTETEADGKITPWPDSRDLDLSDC", "assay": "Displacement of [3H]-CP55940 from human recombinant cannabinoid CB2 receptor expressed in CHO-K1 cells", "format": "cell-based"}, "[2]": {"target": "Cannabinoid receptor 2 (Mus musculus) (UniProt P47936)", "sequence (P47936 whole entry)": "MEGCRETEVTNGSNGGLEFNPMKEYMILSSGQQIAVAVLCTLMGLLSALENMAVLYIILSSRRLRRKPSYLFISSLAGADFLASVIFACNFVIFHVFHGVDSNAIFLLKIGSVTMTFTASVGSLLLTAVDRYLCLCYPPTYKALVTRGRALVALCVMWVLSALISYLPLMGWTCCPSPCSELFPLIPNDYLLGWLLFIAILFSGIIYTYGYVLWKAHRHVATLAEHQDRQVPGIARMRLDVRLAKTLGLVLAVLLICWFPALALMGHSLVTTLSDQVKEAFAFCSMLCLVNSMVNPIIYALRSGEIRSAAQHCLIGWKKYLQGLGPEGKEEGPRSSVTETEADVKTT", "assay": "Binding affinity to cannabinoid CB2 receptor in non transfected BALB/c mouse CD4+ T cells at 5 uM after 30 mins […] by confocal microscopic analysis", "format": "cell-based", "conditions": "T-cell"}, "[3]": {"target": "Cannabinoid receptor 2 (Mus musculus) (UniProt P47936)", "assay": "Binding affinity to cannabinoid CB2 receptor in non transfected BALB/c mouse CD4+ T cells at 0.1 uM after 30 mins using […] by confocal microscopic analysis", "format": "cell-based", "conditions": "T-cell"}, "[4]": {"target": "Cannabinoid receptor 2 (Mus musculus) (UniProt P47936)", "assay": "Binding affinity to cannabinoid CB2 receptor in non transfected BALB/c mouse CD4+ T cells after 30 mins […] by confocal microscopic analysis in presence of CB2 receptor agonist GW842166X", "format": "cell-based", "conditions": "T-cell"}, "[5]": {"target": "5-hydroxytryptamine receptor 2A (Homo sapiens) (UniProt P28223)", "sequence (P28223 whole entry)": "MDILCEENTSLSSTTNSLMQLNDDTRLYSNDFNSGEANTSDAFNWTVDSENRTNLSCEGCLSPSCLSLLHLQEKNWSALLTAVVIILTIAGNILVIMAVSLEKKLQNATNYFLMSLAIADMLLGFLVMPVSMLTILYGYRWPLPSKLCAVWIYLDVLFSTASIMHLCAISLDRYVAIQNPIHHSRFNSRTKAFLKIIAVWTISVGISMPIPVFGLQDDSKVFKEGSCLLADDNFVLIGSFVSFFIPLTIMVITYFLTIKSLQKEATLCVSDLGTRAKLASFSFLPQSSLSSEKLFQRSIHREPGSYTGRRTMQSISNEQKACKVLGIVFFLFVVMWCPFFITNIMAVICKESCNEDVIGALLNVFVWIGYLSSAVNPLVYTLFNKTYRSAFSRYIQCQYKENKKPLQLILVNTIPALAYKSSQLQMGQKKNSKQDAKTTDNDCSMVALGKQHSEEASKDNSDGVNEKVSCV", "assay": "Displacement of [3H]-kentanserin from 5HT2A receptor at 10 uM", "method_in_brief": "as §1"}, "[6]": {"target": "Cannabinoid receptor 2 (Mus musculus) (UniProt P47936)", "assay": "Binding affinity to cannabinoid CB2 receptor in mouse B lymphocytes at 5 uM after 30 mins using PE-conjugated anti-B220 antibody staining by flow cytometric analysis", "format": "cell-based", "method_in_brief": "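Lung mononuclear cells from mice were prepared by collagenase digestion of lung tissue. They were stained with PE-conjugated anti-B220 antibody and NBD-labelled probe at 5 µM on ice for 30 min, then analysed by flow cytometry.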"}, "[7]": {"target": "Cannabinoid receptor 1 (Homo sapiens) (UniProt P21554)", "sequence (P21554 whole entry)": "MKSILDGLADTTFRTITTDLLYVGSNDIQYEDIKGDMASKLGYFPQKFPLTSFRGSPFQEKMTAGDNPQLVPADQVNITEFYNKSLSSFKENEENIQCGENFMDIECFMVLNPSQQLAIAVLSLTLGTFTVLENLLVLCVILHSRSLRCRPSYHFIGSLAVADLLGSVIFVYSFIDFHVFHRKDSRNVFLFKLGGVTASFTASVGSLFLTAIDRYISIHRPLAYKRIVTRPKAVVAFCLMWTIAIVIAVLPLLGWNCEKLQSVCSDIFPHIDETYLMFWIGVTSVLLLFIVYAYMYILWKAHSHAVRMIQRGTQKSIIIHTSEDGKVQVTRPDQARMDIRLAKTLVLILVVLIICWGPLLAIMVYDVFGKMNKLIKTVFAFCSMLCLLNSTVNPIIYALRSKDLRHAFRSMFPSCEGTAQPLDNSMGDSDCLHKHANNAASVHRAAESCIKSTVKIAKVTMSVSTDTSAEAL", "assay": "Displacement of [3H]-CP55940 from cannabinoid CB1 receptor at 10 uM", "method_in_brief": "as §1"}, "[8]": {"target": "Cannabinoid receptor 2 (Mus musculus) (UniProt P47936)", "assay": "Binding affinity to cannabinoid CB2 receptor in mouse B lymphocytes at 5 uM after 30 mins using PE-conjugated anti-B220 antibody staining by flow cytometric analysis in presence of GW842166X", "format": "cell-based", "method_in_brief": "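Mouse lung mononuclear cells, prepared by collagenase digestion, were first preincubated on ice for 5 min with the CB2 agonist GW842166X at 100 µM. They were then stained with PE-conjugated anti-B220 antibody and NBD-labelled probe at 5 µM on ice for 30 min, and analysed by flow cytometry.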"}, "[9]": {"target": "Cannabinoid receptor 2 (Mus musculus) (UniProt P47936)", "assay": "Binding affinity to cannabinoid CB2 receptor in non transfected BALB/c mouse CD4+ T cells at 1 uM after 30 mins using PE-conjugated […] antibody staining by confocal microscopic analysis", "format": "cell-based", "conditions": "T-cell", "method_in_brief": "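T cells were purified from peripheral lymph nodes of BALB/c mice and stained with PE-conjugated anti-CD4 antibody plus NBD-labelled probe at 0.1, 1.0 or 5 µM. Incubation on ice for 30 min is stated for the 5 µM condition. CD4+ cells were imaged by confocal microscopy (x40).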"}},
  "note": "Active and inactive are the calls of the source. The rule behind the calls is not given here.",
  "data": [
    {"smiles": "CCCCCN1C(=O)/C(=N\\NC(=O)CN(C)c2ccc([N+](=O)[O-])c3nonc23)c2ccc(OC)cc21", "values": [
      {"measurement": "inhibition", "setting": "[1]", "value": "< 40", "unit": "%"},
      {"measurement": "Ki", "setting": "Cannabinoid receptor 2", "value": 387, "unit": "nM"},
      {"measurement": "Activity", "setting": "[2]", "value": "Active"},
      {"measurement": "Activity", "setting": "[3]", "value": "inactive"},
      {"measurement": "Activity", "setting": "[4]", "value": "inactive"},
      {"measurement": "inhibition", "setting": "[5]", "value": "< 40", "unit": "%"},
      {"measurement": "Activity", "setting": "[6]", "value": "Active"},
      {"measurement": "inhibition", "setting": "[7]", "value": "< 40", "unit": "%"},
      {"measurement": "Activity", "setting": "[8]", "value": "inactive"},
      {"measurement": "Activity", "setting": "[9]", "value": "inactive"}
    ]}
  ]
}
